Calls of active or inactive are those of the source. No cut-off for these calls is given here.

The test system of test [1] is A549. The test can be described thus: Antiproliferative activity against human A549 cells assessed as inhibition of cell growth incubated for 48 hrs by MTT assay. Type of test: functional, cell-based. The note with it: A549, 48 h. Put shortly:
(§1)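 MTT read-out. Cells seeded at 5.0 × 10⁴ cells/ml and cultured 24 h, then exposed to the drug over a range of concentrations for 48 h, with matching DMSO as control. MTT (5 mg/ml) added for 4 h, supernatant removed, formazan dissolved in DMSO, OD read at 570 nm. Run in triplicate, mean ± SD (n = 3).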
In general terms: Formazan colour is commonly taken as a measure of viable cells.

The next test deals with HepG2. The experiment in a line: Antiproliferative activity against human HepG2 cells assessed as inhibition of cell growth incubated for 48 hrs by MTT assay. Type of test: functional, cell-based. The note with it: HepG2, 48 h. The method in brief: as §1
The next test deals with MCF7. The test can be described thus: Antiproliferative activity against human MCF7 cells assessed as inhibition of cell growth incubated for 48 hrs by MTT assay. Type of test: functional, cell-based. Conditions: MCF7, 48 h. Put shortly: as §1
The next test relates to HOS. The test can be described thus: Antiproliferative activity against human HOS cells assessed as inhibition of cell growth incubated for 48 hrs by MTT assay. Type of test: functional, cell-based. The method in brief: as §1
Test [2] deals with A549. The test can be described thus: Antiproliferative activity against human A549 cells assessed as inhibition of cell growth at 1.5 uM incubated for 48 hrs by MTT assay relative to control. Type of test: functional. Conditions: A549, 48 h; for inhibition of growth at 1.5 µM: read-out: GI.
For test [3], the system named is A549. The experiment in a line: Induction of apoptosis in human A549 cells assessed as late apoptotic cells at 1.2 uM incubated for 48 hrs by Annexin V-FITC and PI staining based flow cytometric analysis (reference value: 3.0%). Type of test: functional. Put shortly:
(§2)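 A549 cells (4×10^5 per 6 cm dish) cultured 24 h, then treated 48 h with compound or DMSO. Cells gently harvested, washed twice in cold PBS, resuspended in binding buffer with Annexin V and PI, stained 15 min at room temperature in the dark, analysed by flow cytometry. Mean ± SD, n = 3.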
A general note: In flow cytometry, cells or beads pass a laser one at a time.

Test [4] addresses T1, Hsp90 co-chaperone Cdc37 (Homo sapiens) (UniProt Q16543).
T1 sequence (whole entry): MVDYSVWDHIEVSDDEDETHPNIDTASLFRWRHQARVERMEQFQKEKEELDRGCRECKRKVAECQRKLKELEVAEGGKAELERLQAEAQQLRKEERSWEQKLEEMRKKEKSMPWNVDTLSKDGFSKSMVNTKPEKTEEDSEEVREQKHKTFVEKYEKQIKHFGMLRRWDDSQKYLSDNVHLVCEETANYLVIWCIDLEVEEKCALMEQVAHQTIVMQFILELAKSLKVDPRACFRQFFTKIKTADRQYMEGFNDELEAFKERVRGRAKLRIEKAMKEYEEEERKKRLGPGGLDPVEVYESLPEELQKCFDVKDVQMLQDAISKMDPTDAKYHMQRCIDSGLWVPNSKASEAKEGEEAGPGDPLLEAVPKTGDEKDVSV
The experiment in a line: Binding affinity to Cdc37 in human A549 cells assessed as inhibition of HSP90-Cdc37 interaction by measuring decrease in CDK4 protein level at 5 uM incubated for 12 hrs by Western blot analysis. Type of test: cell-based. The method in brief: (§3)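 A549 cells seeded 5×10^5 per 6 cm dish, grown 12 h, then exposed to compound or DMSO for 12 h. Lysates adjusted to 3 mg/ml protein (BCA), run on 10% SDS-PAGE, immunoblotted for p-Akt and Cdk4. Band levels quantified against Hsp90 loading control. Three separate experiments, mean ± SD.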
(A western blot detects proteins with antibodies after separation by electrophoresis.)

For test [5], the target named is Heat shock protein HSP 90-alpha (Homo sapiens) (UniProt P07900). The test can be described thus: Inhibition of ATP binding to human HSP90 alpha at 5 to 10 uM preincubated for 30 mins followed by gamma phosphate-linked ATP sepharose addition and measured after 30 mins by ATP-binding sepharose assay based western blot analysis. The method in brief: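 Purified human Hsp90α incubated on ice 30 min with compound or DMSO in 10 mM Tris-HCl pH 7.5, 50 mM KCl, 5 mM MgCl2, 2 mM DTT, 20 mM Na2MoO4, 0.01% NP-40. γ-phosphate-linked ATP-Sepharose then added, 30 min at 37 °C with frequent mixing. Resin washed and pelleted, bound Hsp90α detected by SDS-PAGE/Western blot.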

In test [6] the target is T1, Hsp90 co-chaperone Cdc37 (Homo sapiens). The experiment in a line: Binding affinity to Cdc37 in human A549 cells assessed as inhibition of HSP90-Cdc37 interaction by measuring decrease in Akt phosphorylation level at 5 uM incubated for 12 hrs by Western blot analysis. Type of test: cell-based. Put shortly: as §3
Test [7] deals with A549. The experiment in a line: Induction of apoptosis in human A549 cells assessed as early apoptotic cells at 1.2 uM incubated for 48 hrs by Annexin V-FITC and PI staining based flow cytometric analysis (reference value: 0.5%). Type of test: functional. The method in brief:
as §2

In test [8] the test system is A549. The test can be described thus: Induction of apoptosis in human A549 cells assessed as viable cells at 1.2 uM incubated for 48 hrs by Annexin V-FITC and PI staining based flow cytometric analysis (reference value: 95.5%). Conditions: A549, 48 h, read-out: Activity. Type of test: functional. Put shortly: as §2
In test [9] the test system is A549. The test can be described thus: Induction of apoptosis in human A549 cells assessed as necrotic cells at 1.2 uM incubated for 48 hrs by Annexin V-FITC and PI staining based flow cytometric analysis (reference value: 1.0%). Type of test: functional. The method in brief: as §2
Test [10] concerns A549. The test can be described thus: Antiproliferative activity against human A549 cells assessed as inhibition of cell growth at 0.5 uM incubated for 48 hrs by MTT assay relative to control. Type of test: functional. The note with it: A549, 48 h, read-out: GI.

For the molecule `COC(=O)[C@]12CCC(C)(C)C[C@H]1[C@H]1C(=O)C=C3[C@@]4(C)C=C(C#N)C(=O)C(C)(C)[C@@H]4CC[C@@]3(C)[C@]1(C)CC2` [BARDOXOLONE METHYL], the 50% inhibitory concentration (IC50) in the test with A549 [1] was 0.52 µM; with HepG2, 0.52 µM; in the test on MCF7, 0.85 µM; with HOS, 0.66 µM.
As for `CC1=C(O)C(=O)C=C2C1=CC=C1[C@@]2(C)CC[C@@]2(C)[C@@H]3C[C@](C)(C(=O)OCCCOC(=O)/C=C(\C#N)c4ccccc4)CC[C@]3(C)CC[C@]12C`, in the test with A549 [2], the inhibition of growth at 1.5 µM came out at 53.7%. The IC50 came out at 1.41 µM with A549 [1], 0.76 µM with HepG2, 0.98 µM with MCF7 and 0.45 µM in the test with HOS.
`COc1ccc(/C(C#N)=C/C(=O)OCCCOC(=O)[C@]2(C)CC[C@]3(C)CC[C@]4(C)C5=CC=C6C(=CC(=O)C(O)=C6C)[C@]5(C)CC[C@@]4(C)[C@@H]3C2)cc1`: the inhibition of growth at 1.5 µM in the test on A549 [2] came out at 53.4%. Also, the IC50 with A549 [1] stood at 1.09 µM; in the test on HepG2 it was 1.27 µM; with MCF7, 1.1 µM; with HOS it was 1.75 µM.
As to `CC1=C(O)C(=O)C=C2C1=CC=C1[C@@]2(C)CC[C@@]2(C)[C@@H]3C[C@](C)(C(=O)O)CC[C@]3(C)CC[C@]12C` [CELASTROL], the inhibition at 1.5 µM with A549 [2] was 48%. In addition, the figures for the Activity with A549 [3], in the test with A549 [7] and with A549 [9] were 15.6%, 7.5% and 3.9%, respectively. The IC50 in the test on A549 [1] amounted to 1.48 µM; with HepG2, 3.18 µM; in the test on MCF7, 2.04 µM; in the test on HOS it was 1.46 µM. In addition, the inhibition result in [4] and in test [6] was “Active” each time. For the same molecule, in test [5], the inhibition result was “inactive”. In the test on A549 [8], the viability at 1.2 µM is 73%.
Consider `CC1=C(O)C(=O)C=C2C1=CC=C1[C@@]2(C)CC[C@@]2(C)[C@@H]3C[C@](C)(C(=O)OCCOC(=O)/C=C(\C#N)c4ccc(F)cc4)CC[C@]3(C)CC[C@]12C`, for which, in the test with A549 [2], the inhibition of growth at 1.5 µM worked out at 65.9%. Besides, the IC50 in the test with A549 [1] was found to be 1.02 µM; in the test on HepG2, 3.89 µM; in the test with MCF7 it was 2.35 µM; in the test with HOS it was 2.18 µM.
Take `CC1=C(O)C(=O)C=C2C1=CC=C1[C@@]2(C)CC[C@@]2(C)[C@@H]3C[C@](C)(C(=O)OC/C=C/COC(=O)/C=C(\C#N)c4ccccc4)CC[C@]3(C)CC[C@]12C`: the IC50 in the test with A549 [1] worked out at 3.54 µM; in the test on HepG2 it was 3.45 µM; with MCF7, 2.86 µM; with HOS it was 4.78 µM.
For `CC1=C(O)C(=O)C=C2C1=CC=C1[C@@]2(C)CC[C@@]2(C)[C@@H]3C[C@](C)(C(=O)OC/C=C/COC(=O)/C=C(\C#N)c4ccc(F)cc4)CC[C@]3(C)CC[C@]12C`, the 50% inhibitory concentration (IC50) in the test on A549 [1] was 1.84 µM; with HepG2, 2.74 µM; in the test with MCF7, 1.11 µM; in the test on HOS, 1.33 µM.
Consider `COc1ccc(/C(C#N)=C/C(=O)OCCOC(=O)[C@]2(C)CC[C@]3(C)CC[C@]4(C)C5=CC=C6C(=CC(=O)C(O)=C6C)[C@]5(C)CC[C@@]4(C)[C@@H]3C2)cc1`, for which the inhibition of growth at 1.5 µM in the test on A549 [2] is 48.1%. Moreover, the IC50 was 1.79 µM in the test with A549 [1], 0.97 µM with HepG2, 0.97 µM with MCF7 and 1.14 µM in the test with HOS.
Turning to `COc1ccc(/C(C#N)=C/C(=O)OC/C=C/COC(=O)[C@]2(C)CC[C@]3(C)CC[C@]4(C)C5=CC=C6C(=CC(=O)C(O)=C6C)[C@]5(C)CC[C@@]4(C)[C@@H]3C2)cc1`, the concentration for half-maximal inhibition (IC50) in the test on A549 [1] was found to be 1.34 µM; with HepG2, 2.71 µM; in the test on MCF7 it was 1.44 µM; in the test on HOS, 1.79 µM.
On to `COC(=O)CSC1C=C2C(C)(CC[C@@]3(C)[C@@H]4C[C@](C)(C(=O)OCCCOC(=O)/C=C(\C#N)c5ccc(F)cc5)CC[C@]4(C)CC[C@]23C)c2cc(OC(C)=O)c(OC(C)=O)c(C)c21` (single isomer, unassigned), for which, in the test on A549 [10], the inhibition of growth at 0.5 µM stood at 20.5%.
As to `CC1=C(O)C(=O)C=C2C1=CC=C1[C@@]2(C)CC[C@@]2(C)[C@@H]3C[C@](C)(C(=O)OCCCOC(=O)/C(C#N)=C/c4ccc(F)cc4)CC[C@]3(C)CC[C@]12C`, in the test on A549 [2], the inhibition of growth at 1.5 µM is 25%.
On the same count and under the same terms, with `CC1=C(O)C(=O)C=C2C1=CC=C1[C@@]2(C)CC[C@@]2(C)[C@@H]3C[C@](C)(C(=O)OCCCCOC(=O)/C(C#N)=C/c4ccc(F)cc4)CC[C@]3(C)CC[C@]12C` the figure was 19%; with `CC1=C(O)C(=O)C=C2C1=CC=C1[C@@]2(C)CC[C@@]2(C)[C@@H]3C[C@](C)(C(=O)OCCCCOC(=O)/C=C/c4ccc(F)cc4)CC[C@]3(C)CC[C@]12C`, 14.7%; with `CC1=C(O)C(=O)C=C2C1=CC=C1[C@@]2(C)CC[C@@]2(C)[C@@H]3C[C@](C)(C(=O)OCCCCOC(=O)/C(C#N)=C/c4ccc(C(F)(F)F)cc4)CC[C@]3(C)CC[C@]12C`, 7.85%.
As to `CC1=C(O)C(=O)C=C2C1=CC=C1[C@@]2(C)CC[C@@]2(C)[C@@H]3C[C@](C)(C(=O)OCCOC(=O)/C=C/c4ccc(C(F)(F)F)cc4)CC[C@]3(C)CC[C@]12C`, in the test with A549 [2], the inhibition of growth at 1.5 µM amounted to 26%.
Same read-out and setting: to `CC1=C(O)C(=O)C=C2C1=CC=C1[C@@]2(C)CC[C@@]2(C)[C@@H]3C[C@](C)(C(=O)OCCCOC(=O)/C(C#N)=C/c4ccccc4)CC[C@]3(C)CC[C@]12C` belongs 19.1%; to `COc1ccc(/C=C/C(=O)OCCCCOC(=O)[C@]2(C)CC[C@]3(C)CC[C@]4(C)C5=CC=C6C(=CC(=O)C(O)=C6C)[C@]5(C)CC[C@@]4(C)[C@@H]3C2)cc1`, 20.6%.
As for `CC1=C(O)C(=O)C=C2C1=CC=C1[C@@]2(C)CC[C@@]2(C)[C@@H]3C[C@](C)(C(=O)OCCOC(=O)/C=C(\C#N)c4ccccc4)CC[C@]3(C)CC[C@]12C`, the inhibition of growth at 1.5 µM with A549 [2] amounted to 59.6%. Also, the IC50 with A549 [1] was found to be 1.02 µM; in the test with HepG2, 0.65 µM; in the test with MCF7 it was 0.7 µM; in the test on HOS, 0.54 µM.

In general, IC50 refers to the concentration that inhibits the measured activity by half. Usually inhibition stands for the change of the read-out against control, counted positive when it falls.

These data come from ChEMBL document CHEMBL4376838, “Discovery of Novel Celastrol Derivatives as Hsp90-Cdc37 Interaction Disruptors with Antitumor Activity” (J Med Chem, 2019).
